Measurements published in PMC3604185 (Biochemical pharmacology, 2013).
Where “and” joins values, the source holds several entries; their conditions need not be identical. Identical values can stand only once.

Columns and labels:
hA3AR [1] = target: T1, hA3AR (Homo sapiens, UniProt P0DMS8); assay: FCM competitive binding in hA3AR-CHO whole cells with MRS5218; conditions: read-out: FCM binding at hA3AR, Ki, MRS5218 30 nM tracer, 60 min at 37 °C, 0.4 M sucrose
T1 sequence (P0DMS8 1-318): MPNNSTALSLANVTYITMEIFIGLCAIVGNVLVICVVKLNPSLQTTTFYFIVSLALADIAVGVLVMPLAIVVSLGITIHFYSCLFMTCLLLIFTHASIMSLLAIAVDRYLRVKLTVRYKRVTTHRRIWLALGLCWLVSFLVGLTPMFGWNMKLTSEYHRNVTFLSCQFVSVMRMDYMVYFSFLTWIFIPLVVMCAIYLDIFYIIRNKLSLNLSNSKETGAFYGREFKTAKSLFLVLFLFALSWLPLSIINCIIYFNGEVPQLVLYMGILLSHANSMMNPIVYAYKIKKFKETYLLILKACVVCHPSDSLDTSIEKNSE

mA1AR [2] = target: T2, mA1AR (Mus musculus, UniProt Q60612); assay type: binding; conditions: read-out: Ki, A1AR (mouse), n = 3-4
T2 sequence (Q60612 1-326): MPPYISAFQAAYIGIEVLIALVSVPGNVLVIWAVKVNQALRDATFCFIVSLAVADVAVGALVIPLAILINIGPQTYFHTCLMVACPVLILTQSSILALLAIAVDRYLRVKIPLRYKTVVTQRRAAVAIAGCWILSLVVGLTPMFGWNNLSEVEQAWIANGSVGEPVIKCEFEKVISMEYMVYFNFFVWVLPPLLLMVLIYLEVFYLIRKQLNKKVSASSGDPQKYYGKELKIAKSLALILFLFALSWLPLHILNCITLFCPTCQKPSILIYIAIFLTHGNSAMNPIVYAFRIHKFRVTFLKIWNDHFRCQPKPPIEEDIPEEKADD
Method in brief: (§1)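 Membranes from HEK293 cells stably expressing the mouse receptor were used in a competition assay following the human-receptor protocol. Test compound at increasing concentrations was incubated with radioligand and membranes in 50 mM Tris-HCl, pH 7.5, with 10 mM MgCl2, at 25 °C for 60 min. Bound and free were separated by GF/B filtration with ice-cold Tris washes. […] Ki was calculated from IC50 by nonlinear fitting.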

mA2AAR [3] = target: T3, mA2AAR (Mus musculus, UniProt Q60613); assay type: binding; conditions: read-out: Ki, A2AAR (mouse), n = 3-4
T3 sequence (Q60613 whole entry): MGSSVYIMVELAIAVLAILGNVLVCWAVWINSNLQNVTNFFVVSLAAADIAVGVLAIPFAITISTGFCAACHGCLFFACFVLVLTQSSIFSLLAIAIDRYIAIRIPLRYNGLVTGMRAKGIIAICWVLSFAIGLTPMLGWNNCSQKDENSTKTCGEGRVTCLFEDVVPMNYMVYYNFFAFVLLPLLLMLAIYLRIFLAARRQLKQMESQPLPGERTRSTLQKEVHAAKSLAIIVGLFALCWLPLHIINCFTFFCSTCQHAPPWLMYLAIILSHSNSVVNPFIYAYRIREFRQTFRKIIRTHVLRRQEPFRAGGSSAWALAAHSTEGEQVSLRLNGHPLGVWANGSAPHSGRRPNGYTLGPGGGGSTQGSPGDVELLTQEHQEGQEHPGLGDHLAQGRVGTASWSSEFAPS
Method in brief: as §1

hA1AR = target: T4, hA1AR (Homo sapiens, UniProt P30542); conditions: inhibition of radioligand binding at 10 µM, ref [19],[21],[22]; cited from earlier work
T4 sequence (P30542 1-326): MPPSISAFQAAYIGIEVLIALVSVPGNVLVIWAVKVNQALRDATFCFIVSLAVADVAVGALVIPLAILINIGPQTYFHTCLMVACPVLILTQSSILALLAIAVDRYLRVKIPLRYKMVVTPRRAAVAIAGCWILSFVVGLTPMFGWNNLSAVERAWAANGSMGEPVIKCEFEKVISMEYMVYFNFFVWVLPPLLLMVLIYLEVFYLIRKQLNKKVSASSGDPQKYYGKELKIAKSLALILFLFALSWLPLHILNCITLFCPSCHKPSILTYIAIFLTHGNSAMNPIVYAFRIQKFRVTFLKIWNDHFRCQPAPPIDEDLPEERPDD

mA2AAR [4] = target: T3, mA2AAR; assay: FCM binding in HEK293 cells expressing mA2AAR; conditions: 1 µM, 2 h
Method in brief: (§2)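 Stable HEK293 lines expressing the mouse receptor were grown in DMEM with 10% FBS, 2 mM L-glutamine, penicillin/streptomycin and 0.6 mg/ml G418, then plated for 24 h at 37 °C, 5% CO2. At about 80% confluency, the fluorescent agonist (range 5–1000 nM) was added in fresh medium at 37 °C. Cells were then washed in ice-cold PBS, detached with 0.2% EDTA, spun twice at 400 × g and resuspended in PBS. MFI was read by flow cytometry (635 nm laser, FL-4, log mode).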

mA3AR [5] = target: T5, mA3AR (Mus musculus, UniProt Q61618); assay type: binding; conditions: read-out: Ki, A3AR (mouse), n = 3-4
T5 sequence (Q61618 1-319): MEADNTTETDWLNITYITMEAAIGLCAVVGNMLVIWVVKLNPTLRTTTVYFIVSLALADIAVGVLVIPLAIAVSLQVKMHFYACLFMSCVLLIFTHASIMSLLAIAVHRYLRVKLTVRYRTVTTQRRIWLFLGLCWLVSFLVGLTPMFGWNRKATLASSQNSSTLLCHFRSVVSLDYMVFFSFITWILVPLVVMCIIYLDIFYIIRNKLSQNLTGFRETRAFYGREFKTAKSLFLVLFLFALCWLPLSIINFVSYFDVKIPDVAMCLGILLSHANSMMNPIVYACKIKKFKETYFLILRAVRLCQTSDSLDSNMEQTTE
Method in brief: as §1

mA1AR [6] = target: T2, mA1AR; assay: FCM binding in HEK293 cells expressing mA1AR; conditions: 1 µM, 2 h
Method in brief: as §2

mA2BAR = target: T6, mA2BAR (Mus musculus, UniProt Q60614); assay: FCM binding in HEK293 cells expressing mA2BAR; conditions: 1 µM, 2 h
T6 sequence (Q60614 1-332): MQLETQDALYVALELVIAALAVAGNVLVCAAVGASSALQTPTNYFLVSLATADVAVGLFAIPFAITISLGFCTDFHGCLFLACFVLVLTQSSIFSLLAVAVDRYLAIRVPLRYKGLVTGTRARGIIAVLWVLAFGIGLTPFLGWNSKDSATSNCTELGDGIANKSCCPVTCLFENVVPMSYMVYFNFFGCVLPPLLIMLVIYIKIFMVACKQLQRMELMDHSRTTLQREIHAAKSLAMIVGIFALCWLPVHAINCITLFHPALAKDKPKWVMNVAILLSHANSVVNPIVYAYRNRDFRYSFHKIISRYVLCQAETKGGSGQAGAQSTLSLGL
Method in brief: as §2

hA2AAR = hA2AAR (Homo sapiens, UniProt P29274); conditions: read-out: Ki, A2AAR, ref [21],[22]; cited from earlier work
Sequence of hA2AAR (P29274 whole entry): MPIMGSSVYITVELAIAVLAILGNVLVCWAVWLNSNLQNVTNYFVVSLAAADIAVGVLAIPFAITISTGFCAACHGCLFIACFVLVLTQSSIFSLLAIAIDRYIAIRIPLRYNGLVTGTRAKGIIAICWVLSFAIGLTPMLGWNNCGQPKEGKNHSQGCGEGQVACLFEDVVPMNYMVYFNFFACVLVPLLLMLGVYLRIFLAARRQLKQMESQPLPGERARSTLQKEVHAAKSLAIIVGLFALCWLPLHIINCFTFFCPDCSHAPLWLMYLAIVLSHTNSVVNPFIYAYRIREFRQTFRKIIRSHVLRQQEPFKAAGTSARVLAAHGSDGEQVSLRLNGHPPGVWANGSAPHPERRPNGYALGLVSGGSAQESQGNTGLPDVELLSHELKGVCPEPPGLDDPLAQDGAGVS

mA3AR [7] = target: T5, mA3AR; assay: FCM binding
Method in brief: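 HEK293 cells stably expressing mouse A3AR, grown in DMEM with 10% FBS and 0.6 mg/ml G418. Cells were incubated with fluorescent agonist (5–1,000 nM) at 37 °C for varied times. […] Cells were washed in ice-cold PBS and detached with 0.2% EDTA. MFI was read in FL-4 (635 nm laser) and fitted by non-linear least squares.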

hA3AR [8] = target: T1, hA3AR; assay: FCM of MRS5704 in AR-expressing HEK293 cells; assay type: binding

`OC[C@H]1O[C@@H](n2cnc3c(NC4CCCC4)ncnc32)[C@H](O)[C@@H]1O` [CPA] showed a Ki (hA3AR [1]) of 88.4 ± 13.6 nM.
In the case of “(1′S,2′R,3′S,4′S,5′S)-4′-[6-(3-chlorobenzylamino)-2-(N-cyanine(β-aminoethylaminocarbonyl)-1-butynyl)-9-yl]-2′,3′-dihydroxybicyclo[3.1.0]hexane-1′-carboxylic acid N-methylamide [Compound 1]”, the Ki (mA1AR [2]) is listed as 143 nM, the Ki (mA2AAR [3]) is listed as 717 ± 19 nM and the “% inhibition, A1AR” value (hA1AR) is listed as “h: 36%”. For the same molecule, the “specific binding to mA2AAR-HEK293 cells” value (mA2AAR [4]) was “not observed”, the Ki (mA3AR [5]) was 261 ± 29 nM and the “specific binding to mA1AR-HEK293 cells” value (mA1AR [6]) was “not observed”. The “specific binding to mA2BAR-HEK293 cells” value (mA2BAR) was “became detectable”, the Ki (hA2AAR) was 4730 nM and the t1/2 of dissociation (mA3AR [7]; 5 nM for 2 h, then NECA (100 µM)) was 39.4 ± 4.2 min. The t1/2 of association (mA3AR [7]; 5 nM, listed as MRS5218) was 38 min and 37.8 ± 2.9 min, the “specific labeling of mA3AR-HEK293 cells” value (mA3AR [7]; 50-300 nM, 2 h, nonspecific with 100 µM NECA) was “specifically labeled mA3AR-HEK293 cells versus cells expressing other AR subtypes” and the Kd (mA3AR [7]; read-out: Kd app, saturation, whole cells, 2 h, absence of sucrose) was 7.52 ± 0.49 nM. For the same molecule, the Bmax (mA3AR [7]; saturation, whole cells, 2 h, absence of sucrose) was 99,420±18,110 MESF/cell.
For `CNC(=O)[C@@]12C[C@@H]1[C@@H](n1cnc3c(NCc4cccc(Cl)c4)nc(C#Cc4ccc5ccc6cccc7ccc4c5c67)nc31)[C@H](O)[C@@H]2O` [Compound 2, (1S,2R,3S,4R,5S)-4-(6-(3-chlorobenzylamino)-2-(pyren-1-ylethynyl)-9H-purin-9-yl)-2,3-dihydroxy-N-methylbicyclo[3.1.0]hexane-1-carboxamide], the “specific fluorescent binding by FCM, hA3AR” value (hA3AR [8]) was “failed to show specific fluorescent binding” and the “specific fluorescent binding by FCM, mA3AR” value (mA3AR [7]; AR-expressing HEK293 cells) was “failed to show specific fluorescent binding”.
